{
  "source": "ChEMBL document CHEMBL5608238",
  "about": "“Discovery of Thiophene Derivatives as Potent, Orally Bioavailable, and Blood-Brain Barrier-Permeable Ebola Virus Entry Inhibitors” (J Med Chem, 2024)",
  "key": {"Ebolavirus [1]": {"test_system": "Ebolavirus", "test": "Antiviral activity against EBOV Kikwit infected in HeLa cells", "assay_type": "functional, organism-based", "conditions": "Orthoebolavirus"}, "[2]": {"test": "Selectivity index, ratio of CC50 for african green monkey Vero E6 cells to EC50 for EBOV infected in Vero E6 cells", "assay_type": "toxicity, cell-based", "conditions": "read-out: Ratio CC50/EC50"}, "[3]": {"test": "Cytotoxicity against african green monkey Vero E6 cells", "assay_type": "toxicity, cell-based, Vero C1008", "conditions": "chlorocebus sabaeus"}, "Ebolavirus [4]": {"test_system": "Ebolavirus", "test": "Antiviral activity against EBOV infected in HeLa cells", "assay_type": "functional, organism-based", "conditions": "Orthoebolavirus"}, "Ebolavirus [5]": {"test_system": "Ebolavirus", "test": "Antiviral activity against EBOV-GP pseudotyped virus infected in Vero E6 cells preincubated with cells for 1 hr followed by viral addition and measured after 24 hrs by Steady-Glo microplate luminometer analysis", "assay_type": "functional, organism-based", "conditions": "Orthoebolavirus, Vero C1008", "summary_of_the_method": "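VeroE6 cells (2 × 10⁴/well) were treated with compound at 10 nM–10 μM for 1 h at 37 °C, then infected with 5000 TCID of EBOV Mayinga GP-pseudotyped rVSVΔG-luciferase. Luciferase was read by Steady-Glo after 24 h.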"}, "[6]": {"test": "Selectivity index, ratio of CC50 for african green monkey Vero E6 cells to EC50 for wild type Zaire EBOV Mayinga 1976 infected in Vero E6 cells", "assay_type": "toxicity, cell-based", "conditions": "read-out: Ratio CC50/EC50"}, "[7]": {"test": "Selectivity index, ratio of CC50 for african green monkey Vero E6 cells to EC50 for EBOV-GP pseudotyped virus infected in Vero E6 cells", "assay_type": "toxicity, cell-based", "conditions": "read-out: Ratio CC50/EC50"}, "[8]": {"test": "Drug concentration in BALB/c mouse plasma at 10 mg/kg, ip measured upto 24 hrs by LC-MS/MS analysis", "assay_type": "ADME, organism-based", "summary_of_the_method": "(§1)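 Male BALB/c mice (8–12 weeks, 20–35 g) were given a single dose of test compound solution, either 10 mg/kg i.p. or 50 mg/kg p.o., at 10 mL/kg. Blood and then brain were taken from three mice per time point up to 24 h postdose. Plasma and brain levels were measured by LC–MS/MS, and parameters came from noncompartmental analysis.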"}, "[9]": {"test": "AUClast in BALB/c mouse brain at 50 mg/kg, po measured upto 24 hrs by LC-MS/MS analysis", "assay_type": "ADME, organism-based", "conditions": "in vivo", "summary_of_the_method": "as §1"}, "[10]": {"test": "Drug concentration in BALB/c mouse brain at 50 mg/kg, po measured upto 24 hrs by LC-MS/MS analysis", "assay_type": "ADME, organism-based", "conditions": "read-out: Ct", "summary_of_the_method": "as §1"}, "[11]": {"test": "Drug concentration in BALB/c mouse brain at 10 mg/kg, ip measured upto 24 hrs by LC-MS/MS analysis", "assay_type": "ADME, organism-based", "conditions": "read-out: Ct", "summary_of_the_method": "as §1"}, "[12]": {"test": "Toxicity in C57BL/6 mouse assessed as decrease in feed consumption at 100 mg/kg, po measured after 4 days", "assay_type": "organism-based", "conditions": "in vivo, 96 h, time 4 day", "summary_of_the_method": "(§2)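 Male and female C57BL/6 mice (3/sex/group) got a single oral gavage dose of 50, 100 or 250 mg/kg at 10 mL/kg, in 7.5% NMP, 7.5% Solutol HS-15, 25% PEG-400 and 60% RO water. Controls received vehicle. Clinical signs, body weight, percent weight gain and feed consumption were followed for 4 days, then survivors underwent euthanasia and gross pathology.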"}, "[13]": {"test": "AUClast in BALB/c mouse plasma at 10 mg/kg, ip measured upto 24 hrs by LC-MS/MS analysis", "assay_type": "ADME, organism-based", "conditions": "in vivo", "summary_of_the_method": "as §1"}, "[14]": {"test": "Toxicity in C57BL/6 mouse assessed as tolerability at 50 mg/kg, po measured after 4 days", "assay_type": "organism-based", "conditions": "in vivo, 96 h, time 4 day", "summary_of_the_method": "as §2"}, "[15]": {"test": "Toxicity in C57BL/6 mouse assessed as decrease in body weight gain at 100 mg/kg, po measured after 4 days", "assay_type": "organism-based", "conditions": "in vivo, 96 h, time 4 day", "summary_of_the_method": "as §2"}, "[16]": {"test": "AUClast in BALB/c mouse plasma at 50 mg/kg, po measured upto 24 hrs by LC-MS/MS analysis", "assay_type": "ADME, organism-based", "conditions": "in vivo", "summary_of_the_method": "as §1"}, "[17]": {"test": "Drug concentration in BALB/c mouse plasma at 50 mg/kg, po measured upto 24 hrs by LC-MS/MS analysis", "assay_type": "ADME, organism-based", "summary_of_the_method": "as §1"}, "[18]": {"test": "AUClast in BALB/c mouse brain at 10 mg/kg, ip measured upto 24 hrs by LC-MS/MS analysis", "assay_type": "ADME, organism-based", "conditions": "in vivo", "summary_of_the_method": "as §1"}, "[19]": {"test": "Toxicity in C57BL/6 mouse assessed as mortality at 250 mg/kg, po measured after 4 days", "assay_type": "organism-based", "conditions": "in vivo, 96 h, time 4 day", "summary_of_the_method": "as §2"}, "[20]": {"test": "Tmax in BALB/c mouse plasma at 10 mg/kg, ip measured upto 24 hrs by LC-MS/MS analysis", "assay_type": "ADME, organism-based", "conditions": "in vivo", "summary_of_the_method": "as §1"}, "[21]": {"test": "Cmax in BALB/c mouse brain at 50 mg/kg, po measured upto 24 hrs by LC-MS/MS analysis", "assay_type": "ADME, organism-based", "conditions": "in vivo", "summary_of_the_method": "as §1"}, "[22]": {"test": "Tmax in BALB/c mouse brain at 10 mg/kg, ip measured upto 24 hrs by LC-MS/MS analysis", "assay_type": "ADME, organism-based", "conditions": "in vivo", "summary_of_the_method": "as §1"}, "[23]": {"test": "Tmax in BALB/c mouse plasma at 50 mg/kg, po measured upto 24 hrs by LC-MS/MS analysis", "assay_type": "ADME, organism-based", "conditions": "in vivo", "summary_of_the_method": "as §1"}, "[24]": {"test": "Cmax in BALB/c mouse plasma at 50 mg/kg, po measured upto 24 hrs by LC-MS/MS analysis", "assay_type": "ADME, organism-based", "conditions": "in vivo", "summary_of_the_method": "as §1"}, "[25]": {"test": "Tmax in BALB/c mouse brain at 50 mg/kg, po measured upto 24 hrs by LC-MS/MS analysis", "assay_type": "ADME, organism-based", "conditions": "in vivo", "summary_of_the_method": "as §1"}, "Ebolavirus [26]": {"test_system": "Ebolavirus", "test": "Antiviral activity against EBOV Zaire Kikwit infected in Huh-7 cells incubated for 48 to 72 hrs", "assay_type": "functional, organism-based", "conditions": "Orthoebolavirus"}, "Ebolavirus [27]": {"test_system": "Ebolavirus", "test": "Antiviral activity against eGFP-EBOV infected in Vero E6 cells incubated for 48 hrs by spectrofluorometer assay", "assay_type": "functional, organism-based", "conditions": "Orthoebolavirus, Vero C1008, 48 h"}},
  "data": [
    {"compound": "Nc1ncnc2c([C@@H]3N[C@H](CO)[C@@H](O)[C@H]3O)c[nH]c12", "values": [
      {"measurement": "EC50", "setting": "Ebolavirus [1]", "result": 11.8, "unit": "µM"}
    ]},
    {"compound": "NC(=O)c1nc(F)c[nH]c1=O", "values": [
      {"measurement": "selectivity ratio", "setting": "[2]", "result": 14.9},
      {"measurement": "CC50", "setting": "[3]", "result": "> 1000", "unit": "µM"}
    ]},
    {"compound": "CCC(CC)COC(=O)[C@H](C)N[P@](=O)(OC[C@H]1O[C@@](C#N)(c2ccc3c(N)ncnn23)[C@H](O)[C@@H]1O)Oc1ccccc1", "values": [
      {"measurement": "EC50", "setting": "Ebolavirus [4]", "result": 0.14, "unit": "µM"}
    ]},
    {"compound": "O=C(NCCc1ccccc1)c1ccc(-c2cccc(OC3CCNCC3)c2)s1", "values": [
      {"measurement": "EC50", "setting": "Ebolavirus [5]", "result": 5.3, "unit": "µM"}
    ]},
    {"compound": "O=C(Nc1ccccc1)c1ccc(-c2cccc(OC3CCNCC3)c2)s1", "values": [
      {"measurement": "selectivity ratio", "setting": "[6]", "result": 113},
      {"measurement": "selectivity ratio", "setting": "[7]", "result": 4.7}
    ]},
    {"compound": "O=C(Nc1ccccc1)c1ccc(-c2ccc(OC3CCNCC3)cc2)s1", "values": [
      {"measurement": "concentration at 24 h", "setting": "[8]", "result": 2740, "unit": "nM"},
      {"measurement": "AUClast", "setting": "[9]", "result": 97086.13, "unit": "ng·h/mL"},
      {"measurement": "concentration at 24 h", "setting": "[10]", "result": 14800, "unit": "nM"},
      {"measurement": "concentration at 24 h", "setting": "[11]", "result": 4430, "unit": "nM"},
      {"measurement": "Activity", "setting": "[12]", "result": "Toxic"},
      {"measurement": "AUClast", "setting": "[13]", "result": 2973.11, "unit": "ng·h/mL"},
      {"measurement": "Activity", "setting": "[14]", "result": "Non-Toxic"},
      {"measurement": "Activity", "setting": "[15]", "result": "Toxic"},
      {"measurement": "AUClast", "setting": "[16]", "result": 8610.24, "unit": "ng·h/mL"},
      {"measurement": "concentration at 24 h", "setting": "[17]", "result": 2040, "unit": "nM"},
      {"measurement": "AUClast", "setting": "[18]", "result": 25429.34, "unit": "ng·h/mL"},
      {"measurement": "Activity", "setting": "[19]", "result": "Toxic"}
    ]},
    {"compound": "O=C(Nc1ccccc1)c1ccc(-c2ccccc2OC2CCNCC2)s1", "values": [
      {"measurement": "concentration at 24 h", "setting": "[8]", "result": 320, "unit": "nM"},
      {"measurement": "Tmax", "setting": "[20]", "result": 0.25, "unit": "h"},
      {"measurement": "Cmax", "setting": "[21]", "result": 316.7, "unit": "ng/mL"},
      {"measurement": "AUClast", "setting": "[9]", "result": 3341.42, "unit": "ng·h/mL"},
      {"measurement": "concentration at 24 h", "setting": "[10]", "result": 810, "unit": "nM"},
      {"measurement": "concentration at 24 h", "setting": "[11]", "result": 330, "unit": "nM"},
      {"measurement": "AUClast", "setting": "[13]", "result": 271.74, "unit": "ng·h/mL"},
      {"measurement": "Tmax", "setting": "[22]", "result": 2, "unit": "h"},
      {"measurement": "Tmax", "setting": "[23]", "result": 1, "unit": "h"},
      {"measurement": "AUClast", "setting": "[16]", "result": 541.78, "unit": "ng·h/mL"},
      {"measurement": "concentration at 24 h", "setting": "[17]", "result": 290, "unit": "nM"},
      {"measurement": "AUClast", "setting": "[18]", "result": 600.09, "unit": "ng·h/mL"},
      {"measurement": "Cmax", "setting": "[24]", "result": 112.31, "unit": "ng/mL"},
      {"measurement": "Tmax", "setting": "[25]", "result": 6, "unit": "h"}
    ]},
    {"compound": "CC(C)C(=O)OC[C@H]1O[C@@](C#N)(c2ccc3c(N)ncnn23)[C@H](O)[C@@H]1O", "note": "[OBELDESIVIR]", "values": [
      {"measurement": "EC50", "setting": "Ebolavirus [26]", "result": 4.16, "unit": "µM"}
    ]},
    {"compound": "CN(C)CCOc1ccc(/C(=C(/CCCl)c2ccccc2)c2ccccc2)cc1", "note": "[TOREMIFENE]", "values": [
      {"measurement": "IC50", "setting": "Ebolavirus [27]", "result": 0.162, "unit": "µM"}
    ]}
  ]
}
